A short description of data set [1]: Inhibition of protein interaction between beta-catenin D145A/E155A mutant (unknown origin)/N-terminal biotinylated human BCL9 ( 350 to 375 residues) incubated for 1 hr by Alpha-screen competitive inhibition assay. Background: Bead proximity is the source of the signal in Alpha formats.
Data set [2] is described as follows: Effect on HPRT mRNA expression in human SW480 cells at 2 uM incubated for 24 hrs by qPCR analysis relative to control. Conditions: read-out: FC. It is filed as ADME, cell-based. In outline:
(§1)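 SW480 cells at 1 × 10^6/mL were treated with inhibitor for 24 h. Total RNA was extracted with TRIzol and cDNA made by first-strand synthesis. SYBR green qPCR used human HPRT primers, with CT values normalised to GAPDH as internal reference. Performed in triplicate.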

The target in data set [3] is T1, beta-catenin-B-cell lymphoma 9 protein complex (Homo sapiens) (UniProt P35222+O00512). Nature of the data set: Inhibition of protein interaction between beta-catenin /BCL9 in human SW480 cells assessed as reduction in Wnt target genes by measuring LEF1 mRNA expression incubated for 24 hrs by qPCR analysis. The format is cell-based. In a few lines:
(§2)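 SW480 cells at 1 × 10^6/mL were treated with a range of inhibitor concentrations for 24 h. Total RNA was extracted with TRIzol and reverse-transcribed to cDNA. SYBR Green qPCR was run for Axin2, LEF1 and cyclin D1, with HPRT as a non-target housekeeping gene. CT values were normalized to GAPDH. Triplicate.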
A general note: In qPCR the cycle at which signal appears reflects the starting amount.

The target of data set [4] is T1, beta-catenin-B-cell lymphoma 9 protein complex (Homo sapiens). Nature of the data set: Inhibition of protein interaction between beta-catenin /BCL9 in human SW480 cells assessed as reduction in active form of beta-catenin expression incubated for 24 hrs by Western blot analysis. The format is cell-based. In a few lines: (§3)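 SW480 cells at 1 × 10^6 cells/mL were treated with a range of inhibitor concentrations for 24 h. Cells were lysed in Tris/NaCl/NP-40/deoxycholate/SDS buffer with protease inhibitors. Lysates were run on 8% SDS-PAGE and blotted to nitrocellulose. Blots were probed overnight at 4 °C for total β-catenin (mostly the E-cadherin-bound pool), active β-catenin (dephosphorylated S37/T41), cyclin D1, c-myc and β-tubulin. Detection used infrared secondary antibodies. Duplicate.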
On the technique in general: In western blotting, separated proteins are transferred to a membrane and probed.

Data set [5] is described as follows: Effect on HPRT mRNA expression in human SW480 cells at 1 uM incubated for 24 hrs by qPCR analysis relative to control. The format is ADME, cell-based. The note with it: read-out: FC. In a few lines:
as §1

The nature of data set [6]: Inhibition of protein interaction between beta-catenin D145A mutant (unknown origin)/N-terminal biotinylated human BCL9 ( 350 to 375 residues) incubated for 1 hr by Alpha-screen competitive inhibition assay.
Data set [7] can be described thus: Effect on HPRT mRNA expression in human SW480 cells at 4 uM incubated for 24 hrs by qPCR analysis relative to control. The format is ADME, cell-based. Conditions: read-out: FC. In a few lines: as §1
Data set [8] concerns the target T1, beta-catenin-B-cell lymphoma 9 protein complex (Homo sapiens). The data set can be described thus: Inhibition of protein interaction between beta-catenin /BCL9 in human SW480 cells assessed as reduction in Wnt target genes by measuring cyclin D1 mRNA expression incubated for 24 hrs by qPCR analysis. It is filed as cell-based. In outline:
as §2

Data set [9] has the same target. Nature of the data set: Inhibition of protein interaction between beta-catenin /BCL9 in human SW480 cells assessed as reduction in Wnt target genes by measuring cyclin D1 protein expression at 2 to 8 uM incubated for 24 hrs by Western blot analysis. Conditions: dose 2-8 µM. The format is cell-based. In a few lines: as §3
For data set [10] the target is unchanged. Nature of the data set: Inhibition of protein interaction between beta-catenin /BCL9 in human SW480 cells assessed as reduction in Wnt target genes by measuring Axin2 mRNA expression incubated for 24 hrs by qPCR analysis. The format is cell-based. In outline:
as §2

Data set [11] in a line: Inhibition of protein interaction between beta-catenin K181A mutant (unknown origin)/N-terminal biotinylated human BCL9 ( 350 to 375 residues) incubated for 1 hr by Alpha-screen competitive inhibition assay.
A short description of data set [12]: Effect on HPRT mRNA expression in human SW480 cells at 8 uM incubated for 24 hrs by qPCR analysis relative to control. The format is ADME, cell-based. The note with it: read-out: FC. In a few lines: as §1
A short description of data set [13]: Drug level in human HCT-116 cells assessed as per million cells at 50 uM incubated for 6 hrs at 37 degC in presence of DMEM media with 10% FBS. The note with it: hct-116, 6 h. The format is ADME, cell-based. In a few lines: (§4)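 Cells were incubated with 50 μM compound for 6 h in 5 mL DMEM with 10% FBS, at 37 °C or at 4 °C. Cell-bound compound was quantified by a previously described method and expressed as nmol per million cells. The 4 °C incubation was used to estimate binding to the cell membrane through nonspecific association.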

Data set [14] deals with T1, beta-catenin-B-cell lymphoma 9 protein complex (Homo sapiens). Nature of the data set: Inhibition of protein interaction between full-length beta-catenin (unknown origin) / full-length BCL9 (unknown origin) in human HCT-116 cell lysates incubated for 4 hrs by co-immunoprecipitation assay. It is filed as subcellular. In a few lines:
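HCT116 cells were lysed in 50 mM Tris pH 7.4, 150 mM NaCl, 1% NP-40, 2 mM EDTA and protease inhibitors. Lysates were incubated with a range of inhibitor concentrations for 4 h at 4 °C and precleared on protein A/G agarose. β-Catenin was immunoprecipitated overnight at 4 °C and captured on A/G beads for 3 h. Beads were washed five times and run on 8% SDS-PAGE. Blots were probed for BCL9 and E-cadherin.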

For data set [15] the target is unchanged. Nature of the data set: Inhibition of protein interaction between full-length beta-catenin (unknown origin) / full-length BCL9 (unknown origin) in human HCT-116 cells incubated for 24 hrs by co-immunoprecipitation assay. It is filed as cell-based. In a few lines: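 Intact HCT116 cells at 1 × 10^6/mL were treated with a range of inhibitor concentrations for 24 h. They were then lysed in Tris pH 7.4/NaCl/NP-40/EDTA buffer with protease inhibitors and precleared on A/G agarose. Anti-β-catenin immunoprecipitation ran overnight at 4 °C, with A/G capture for 3 h and five washes. Samples were run on 8% SDS-PAGE and immunoblotted for BCL9 and E-cadherin.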

The subject of a further data set is SW480. Nature of the data set: Cytotoxic activity in human SW480 cells at 800 uM incubated for 4 hrs by LDH release assay. The format is cell-based. Conditions: sw480, 4 h. In a few lines:
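SW480 cells were seeded at 2 × 10^4 cells/well and kept overnight at 37 °C. They were then exposed to a range of inhibitor concentrations for 4 h. LDH in the culture supernatant was measured with a diagnostic kit by absorbance at 490 nm. Percent cytotoxicity was calculated from experimental release against maximum release, with background subtracted. Run in triplicate.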

The nature of data set [16]: Effect on HPRT mRNA expression in human SW480 cells at 50 uM incubated for 24 hrs by qPCR analysis relative to control. The format is ADME, cell-based. Conditions: read-out: FC. In outline:
as §1

Data set [17] can be described thus: Effect on HPRT mRNA expression in human SW480 cells at 25 uM incubated for 24 hrs by qPCR analysis relative to control. The format is ADME, cell-based. The note with it: read-out: FC. In a few lines: as §1
The target of data set [18] is T1, beta-catenin-B-cell lymphoma 9 protein complex (Homo sapiens). Nature of the data set: Inhibition of protein interaction between beta-catenin /BCL9 in human SW480 cells assessed as reduction in Wnt target genes by measuring c-Myc protein expression at 25 to 100 uM incubated for 24 hrs by Western blot analysis. The format is cell-based. The note with it: dose 25-100 µM. In outline:
as §3

Data set [19] is described as follows: Drug level in human HCT-116 cells assessed as cell membrane bound compound level at 50 uM incubated for 6 hrs at 4 degC in presence of DMEM media with 10% FBS. Conditions: hct-116, 6 h. The format is ADME, cell membranes. In a few lines: as §4

pKi: −log10 of the molar value. The source made the active and inactive calls. The calls are words filed in the database; no cut-off is given here.

Four compounds from ChEMBL document CHEMBL4680104, “Structure-Based Optimization of Small-Molecule Inhibitors for the β-Catenin/B-Cell Lymphoma 9 Protein-Protein Interaction” (J Med Chem, 2018) can be followed below.

Regarding `Cl.Cl.O=C(Nc1ccc(O[C@H]2CCNC2)c(-c2ccc(F)cc2)c1)c1ccc(O[C@H]2CCNC2)c(-c2ccc3ccsc3c2)c1`, the pKi – broadly, the Ki on a negative log10 scale, so that one unit is a factor of ten – was 4.92 in [1], 5.38 in data set [6] and 5.77 in data set [11]. In addition, the fold induction at 2 µM in data set [2] turned out to be 1.21. Moreover, the inhibition entry in data set [3], in [4], in data set [8] and in [10] was “Dose-dependent effect” in each case. Moreover, the fold induction at 1 µM in data set [5] was determined as 1.09. The fold induction at 4 µM in data set [7] was 1.04. Besides, the inhibition result in [9] is “Active”.
Turning to `Cl.Cl.O=C(Nc1ccc(O[C@H]2CCNC2)c(-c2ccc(F)cc2)c1)c1ccc(O[C@H]2CCNC2)c(-c2ccc(F)c(F)c2)c1`, the inhibition result in data set [3], in data set [8] and in data set [10] was “Dose-dependent effect” throughout.
In the case of `Cc1cc(F)ccc1-c1cc(NC(=O)c2ccc(O[C@H]3CCNC3)c(-c3ccc(F)c(F)c3)c2)ccc1O[C@H]1CCNC1.Cl.Cl`, the fold induction at 8 µM in [12] turned out to be 0.124. Also, in data set [2], the fold induction at 2 µM is 0.166. Besides, in data set [7], the fold induction at 4 µM was 0.136.
With `Cl.Cl.O=C(Nc1ccc(O[C@@H]2CCNC2)c(-c2cccc(-c3nn[nH]n3)c2)c1)c1ccc(O[C@H]2CCNC2)c(-c2ccc(F)c(F)c2)c1`, the values for the pKi in data set [1], in [6] and in [11] were 4.92, 5.52 and 5.39, respectively. Also, the Drug uptake in [13] was determined as 6.6 nmol; in [19], 77%. The inhibition result in [14], in [3], in data set [4], in data set [15], in [8] and in data set [10] was “Dose-dependent effect” throughout. Moreover, the Activity entry with SW480 is “Non-Toxic”. In data set [16], the fold induction at 50 µM is 0.979. Moreover, in data set [17], the fold induction at 25 µM is 0.99. Further, the inhibition entry in data set [18] is “Active”.
